From PubChem BioAssay
Compounds with a hit are over-represented: about 1.8% of the library has one in this group of screens.
Apaf-1 inh: human Apaf-1 inhibition; inhibition, % at 20 µM; AID 489030; 330,000 tested, 0.71% active; O14727; reconstituted apoptosome caspase-3 activity, DEVD-Rh110 fluorescence; active = inhibition of at least 40% at 20 µM;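 note: plate controls were DMSO wells for no effect and DEVD-CHO caspase inhibitor wells for full effect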
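Material: reconstituted apoptosome with Apaf-1, cytochrome c, caspase-9, procaspase-3, dATP / Buffer or medium: pH 7.5 Hepes buffer with CHAPS, BSA, DTT / Also added: cytochrome c with DEVD-Rh110 / Schedule: compound with Apaf-1, dATP, procaspase-3 30 min, then 50 min reaction, room temperature / Technique: rhodamine 110 fluorescence at Ex 480/Em 540 nm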
CTSL1 counter: blocks F. hepatica cathepsin L1 in PFM18AAP counter-screen. recombinant F. hepatica cathepsin L1, Z-Leu-Arg-MCA fluorescence. inhibition, % at 5.96 µM. 300,000 tested, 0.49% active. AID 1906;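 active = inhibition above the mean of all tested compounds plus 3 SD, set per screening campaign, cut at about 17% in these data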;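 note: 0% = plate median of test compound wells and 100% = 1 µM Z-Phe-Ala-diazomethylketone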
TDP2 inh: TDP2 (human) inhibition, absorbance primary screen | O95551 | recombinant TDP2, T5PNP hydrolysis, p-nitrophenol absorbance 415 nm | inhibition, % at 12.8 µM | 370,000 tested, 0.34% active | AID 720702;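 active = inhibition above the mean of all tested compounds plus 3 SD, set per campaign, cut at about 25% in these data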;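 note: 0% = DMSO with enzyme and 100% = buffer with substrate but no TDP2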
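System: recombinant human TDP2 / Amount: 120 nM TDP2 per well / Also added: 5 mM T5PNP chromogenic substrate / Doses: 12.8 µM single point, 1% DMSO / Incubation: 2 h at 37 °C / Detection: p-Nitrophenol epi absorbance / Evaluation: % inhibition relative to enzyme-containing and enzyme-free wells / Repeats: singlicate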
GSTO1 inh: blocks human GSTO1 in RBBP9 counter-screen; AID 1974; inhibition, % at 5.96 µM; recombinant GSTO1, activity-based probe fluorescence polarization; 300,000 tested, 1.1% active;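 active = inhibition above the campaign mean inhibition plus 3 SD, cut at about 35% in these data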;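 note: 0% = GSTO1-1 with DMSO and 100% = wells lacking GSTO1-1 enzyme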
PAD4 inh: inhibitors of human PAD4. Q9UM07. recombinant PAD4, RCA probe fluorescence polarization. inhibition, % at 6.36 µM. 330,000 tested, 0.41% active. AID 485272;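 active = percent inhibition above a cutoff equal to the mean of all tested compounds plus 3 SD, cut at about 15% in these data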;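 note: 0% = PAD4 with RCA probe and DMSO and 100% = probe without PAD4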
Target sequence (Q9UM07 whole entry, looked up): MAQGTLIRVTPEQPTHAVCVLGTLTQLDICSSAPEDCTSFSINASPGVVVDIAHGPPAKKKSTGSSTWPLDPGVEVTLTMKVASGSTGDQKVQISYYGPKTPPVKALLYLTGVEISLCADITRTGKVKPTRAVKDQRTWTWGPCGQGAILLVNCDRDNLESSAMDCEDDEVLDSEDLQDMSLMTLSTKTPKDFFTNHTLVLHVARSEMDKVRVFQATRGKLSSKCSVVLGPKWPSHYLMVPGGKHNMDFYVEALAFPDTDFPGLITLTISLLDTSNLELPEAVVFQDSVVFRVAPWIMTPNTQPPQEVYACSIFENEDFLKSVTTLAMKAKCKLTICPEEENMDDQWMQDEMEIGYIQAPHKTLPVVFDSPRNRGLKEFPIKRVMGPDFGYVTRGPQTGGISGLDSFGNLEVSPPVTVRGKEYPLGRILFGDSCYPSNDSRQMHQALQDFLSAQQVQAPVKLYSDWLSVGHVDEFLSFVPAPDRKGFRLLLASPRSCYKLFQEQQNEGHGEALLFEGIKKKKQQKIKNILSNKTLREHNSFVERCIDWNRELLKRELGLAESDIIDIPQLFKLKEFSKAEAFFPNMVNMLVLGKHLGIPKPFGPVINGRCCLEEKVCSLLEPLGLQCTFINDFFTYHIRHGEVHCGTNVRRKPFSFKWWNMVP
GSTO1 confirm: confirmation of human GSTO1 inhibitors; shares compounds with GSTO1 inh; recombinant GSTO1, probe fluorescence polarization; inhibition, % at 5.96 µM; 2,400 tested, 54% active;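 active = inhibition above the primary screen's cutoff, its mean inhibition plus 3 SD, cut at about 35% in these data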;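 note: loss of polarization as inhibitors block binding of rhodamine sulfonate ester activity probe; 0% = GSTO1 with DMSO and 100% = wells lacking GSTO1 enzyme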
Active calls of the source: *; x = no result shown; ! = not confirmed by another sample.

SMILES	Apaf-1 inh	CTSL1 counter	TDP2 inh	GSTO1 inh	PAD4 inh	GSTO1 confirm
CCC(C)/C=C(C)/C=C/C1=CC2=C(Cl)C(=O)C(C)(OC(C)=O)C(=O)C2=CO1 (centres undefined)	17	21*	x	43*	-2	40*
CN1C(=O)C(Cc2ccc3c(c2)OCO3)C(=O)N(C)C1=O	-2	0	x	41*	-2	x
CC1Oc2cc3c(-c4c(O)cc(O)c5c(O)c6c(cc45)OC(C)C(C)C6=O)c(O)cc(O)c3c(O)c2C(=O)C1C (centres undefined)	15	1	x	73*	-7	60*
O=[N+]([O-])c1cc(O)c(O)c([N+](=O)[O-])c1	-8	9	-1	39*	7	31
COc1ccc([C@@H]2C[C@H]3[C@@H](CN2)CON3C)cc1	x	x	-2	x	x	x
COc1cccc(NC2=NCCS2)c1	x	x	-1	x	x	x
O=C1NC(=O)C2(CCN(S(=O)(=O)c3ccccc3)CC2)C(=O)N1	x	x	3	x	x	x
Cc1cc(NC(=O)CCl)no1	-7	6	-4	87*	2	98*
O=P(OCCCl)(OCCCl)OCCCl	x	x	0	x	x	x
COc1ccc(C2(c3cccc(O)c3OC)CCN(C(C)=O)CC2)cc1O	-3	-1	3	8	1	x
CN1CCN(S(=O)(=O)c2ccc(Cl)nc2)CC1	0	-6	-5	5	-4	x
CC(C)(C)NC(=O)C1CN=C(c2ccccc2)c2cc(Cl)ccc2N1C(=O)C1CCC1 (centres undefined)	x	x	8	x	x	x
Cc1cc(OCC(=O)N2CCC(C(=O)O)(c3ccccc3)CC2)c2c(C)c(C)c(=O)oc2c1	-8	18*	1	1	1	x
COCCOC(=O)c1c(N)n(Cc2ccco2)c2nc3ccccc3nc12	27	4	11	21	-20	x
O=C1NC(=S)N(C2CC2)C(=O)/C1=C/c1ccc2c(c1)CCN2CCCCl	x	1	1	56*	-6	63*
N=c1sccn1Cc1ccc(Cl)cc1Cl	-3	-3	12	75*	0	7
CN(C)C1C(=O)C(C(N)=O)=C(O)C2(O)C(=O)C3=C(O)c4c(O)cccc4C(C)(O)C3C(O)C12 (centres undefined)	-12	4	11	68*	-3	42*
N#CCC[C@@H]1CC[C@]2(CCCN(Cc3ccccn3)C2)O1	x	x	1	x	x	x
O=C(CN1CCCC1=O)N1CCOCC1	10	6	-1	56*	0	12
O=C(O)CC1OCC=C2CN3CCC45c6ccccc6NC4C1C2CC35 (centres undefined)	0	18*	7	7	0	x
C[n+]1c2ccccc2nc2ccc(NCCO)cc21	94*	38*	19	69*	84*	46*
C[N+]1=C(N)NC2=C3CCCCC3ONC2C1 (centres undefined)	x	x	4	x	x	x
Oc1ccc2c3c1O[C@H]1c4[nH]c5ccccc5c4C[C@@]4(O)C(C2)N(CC2CC2)CC[C@]314	-7	3	x	40*	-3	3
CC(C)C[C@H]1C(=O)N2CCC[C@H]2[C@]2(O)O[C@](NC(=O)[C@@H]3C=C4c5cccc6[nH]cc(c56)C[C@H]4N(C)C3)(C(C)C)C(=O)N12	91*	34*	x	51*	7	6
C[N+]1(C)C2CC[C@H]1CC(OC(=O)C(CO)c1ccccc1)C2 (some centres undefined)	-6	15	-5	4	-3	x
Cn1c(O)c(C2=NN(C(=O)CCl)C(c3ccccc3)C2)c(=O)n(C)c1=O (centres undefined)	-20	0	12	102*	4	98*
O=C(CN1C(=O)[C@@H](Cc2ccc(O)cc2)N=C(c2ccccc2)c2ccccc21)NC1CCCCC1	x	x	1	x	x	x
CC(=O)C1C2c3ccccc3OC1(C)N=c1s/c(=C/c3cn(C)nc3C)c(=O)n12 (centres undefined)	0	34*	22	-7	3	x
COC(=O)C1=C[C@H]([C@@H](C)[C@H](OC)c2ccccc2Br)[C@@H]2[C@H]1c1ccccc1N2C	x	x	-5	x	x	x
O=C(NCCN1CCC2(CC1)C(=O)NCN2c1ccccc1)c1cccs1	x	x	8	x	x	x
